Measurements as given in ChEMBL document CHEMBL1143019, “Hybrid molecules of estrone: new compounds with potential antibacterial, antifungal, and antiproliferative activities” (2007).
In brackets after ≈: the same amount, converted by molar mass.

How the values were obtained:
Staphylococcus aureus [1] = experiment: Antibacterial activity against Staphylococcus aureus SG 511 after 24 hrs by micro-broth dilution method; format: functional; conditions: SG 511, 24 h
Summary of the method: (§1)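 Microbroth dilution per NCCLS guidelines. Bacteria grown overnight at 37 °C in Mueller–Hinton broth. Compound solution serially diluted twofold in MHB, then wells inoculated to a final 5×10⁵ CFU/mL. Incubated 24 h at 37 °C. MIC (µg/mL) read on an automatic plate reader as the lowest dilution allowing no visible growth.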

Staphylococcus aureus [2] = experiment: Antibacterial activity against methicillin-resistant Staphylococcus aureus 994/93 after 24 hrs by micro-broth dilution method; format: functional
Summary of the method: (§2)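 Broth microdilution per NCCLS in Mueller–Hinton broth. Overnight cultures grown at 37 °C. Compound serially diluted twofold, then wells inoculated to a final 5×10⁵ CFU/mL. Plates held at 37 °C for 24 h. MIC (µg/mL) read on an automatic plate reader as the lowest dilution with no visible growth.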

Staphylococcus aureus [3] = experiment: Antibacterial activity against methicillin-resistant Staphylococcus aureus 134/94 after 24 hrs by microbroth dilution method; format: functional; summary of the method: as §2
Micrococcus luteus = experiment: Antibacterial activity against Micrococcus luteus ATCC 10240 after 24 hrs by microbroth dilution method; format: functional; conditions: ATCC 10240, 24 h; summary of the method: as §1
Enterococcus faecalis = experiment: Antibacterial activity against Enterococcus faecalis 1528 after 24 hrs by micro-broth dilution method; format: functional; summary of the method: as §1
[4] = system: Mycolicibacterium smegmatis; experiment: Antimicrobial activity against Mycobacterium smegmatis SG 987 after 24 hrs by micro-broth dilution method; format: functional; summary of the method: as §1
Mycolicibacterium aurum = experiment: Antimicrobial activity against Mycobacterium aurum SB 66 after 24 hrs by micro-broth dilution method; format: functional; summary of the method: as §1
Mycolicibacterium vaccae = experiment: Antimicrobial activity against Mycobacterium vaccae 10670 after 24 hrs by micro-broth dilution method; format: functional; summary of the method: as §1
[5] = system: Mycolicibacterium fortuitum; experiment: Antimicrobial activity against Mycobacterium fortuitum Borstel after 24 hrs by microbroth dilution method; format: functional; summary of the method: as §1
[6] = system: Mycobacterium tuberculosis; experiment: Antimicrobial activity against Mycobacterium tuberculosis My 331/88 after 14 days; format: functional; conditions: 336 h
[7] = system: Mycobacterium tuberculosis; experiment: Antimicrobial activity against Mycobacterium tuberculosis My 331/88 after 21 days; format: functional; conditions: 504 h
Mycobacterium avium [8] = experiment: Antimicrobial activity against Mycobacterium avium My 330/88 after 14 days; format: functional; conditions: 336 h
Mycobacterium avium [9] = experiment: Antimicrobial activity against Mycobacterium avium My 330/88 after 21 days; format: functional; conditions: 504 h
Mycobacterium kansasii [10] = experiment: Antimicrobial activity against Mycobacterium kansasii My 235/80 after 7 days; format: functional; conditions: 168 h
Summary of the method: (§3)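 Run in Šula semisynthetic liquid medium containing bovine serum. Compounds added as DMSO solutions at final concentrations of […]. Each strain was also inoculated onto Löwenstein–Jensen medium to control inoculum sterility and growth.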

Mycobacterium kansasii [11] = experiment: Antimicrobial activity against Mycobacterium kansasii My 235/80 after 14 days; format: functional; conditions: 336 h; summary of the method: as §3
Mycobacterium kansasii [12] = experiment: Antimicrobial activity against Mycobacterium kansasii My 235/80 after 21 days; format: functional; conditions: 504 h; summary of the method: as §3
Mycobacterium kansasii [13] = experiment: Antimicrobial activity against Mycobacterium kansasii My 6509/96 after 7 days; format: functional; conditions: 168 h; summary of the method: as §3
Mycobacterium kansasii [14] = experiment: Antimicrobial activity against Mycobacterium kansasii My 6509/96 after 14 days; format: functional; conditions: 336 h; summary of the method: as §3
Mycobacterium kansasii [15] = experiment: Antimicrobial activity against Mycobacterium kansasii My 6509/96 after 21 days; format: functional; conditions: 504 h; summary of the method: as §3
Candida albicans = experiment: Antifungal activity against Candida albicans ATCC 44859 after 48 hrs; format: functional; conditions: ATCC 44859, 48 h
Summary of the method: (§4)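 Modified NCCLS M27-A broth microdilution with clinical isolates subcultured on Sabouraud dextrose agar. Suspensions diluted 1:50 in RPMI 1640 to give a final inoculum of 0.5–2.5×10³ CFU/mL for yeasts or 0.5–5×10⁴ CFU/mL for molds. The RPMI had L-glutamine, no bicarbonate, and 0.165 M MOPS to pH 7.0. Twofold dilutions from 250 to 0.49. Plates held at 35 °C, humid, without agitation. MIC is the lowest concentration giving ≥80% inhibition versus drug-free control, read at 24 and 48 h.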

Pichia kudriavzevii = experiment: Antifungal activity against Candida krusei E28 after 48 hrs; format: functional; summary of the method: as §4
Nakaseomyces glabratus = experiment: Antifungal activity against Candida glabrata 20/I after 48 hrs; format: functional; summary of the method: as §4
Trichosporon beigelii = experiment: Antifungal activity against Trichosporon beigelii 1188 after 48 hrs; format: functional; summary of the method: as §4
Lichtheimia corymbifera = experiment: Antifungal activity against Absidia corymbifera 272 after 48 hrs; format: functional; summary of the method: as §4
Trichophyton benhamiae = experiment: Antifungal activity against Trichophyton mentagrophytes 445 after 120 hrs; format: functional, Arthroderma benhamiae
Summary of the method: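 Same modified M27-A microdilution with the mold inoculum of 0.5–5×10⁴ CFU/mL. Medium was RPMI 1640 with L-glutamine, no bicarbonate, and 0.165 M MOPS at pH 7.0. Twofold dilutions from 250 to 0.49. Incubated at 35 °C in a humid atmosphere.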

L929 = experiment: Antiproliferative activity against mouse L929 cells after 72 hrs; format: functional; conditions: L929, 72 h
Summary of the method: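 About 10,000 adherent cells per well in RPMI 1640 with 10% heat-inactivated FBS and penicillin/streptomycin, without HEPES. Exposed to 10 concentrations for 72 h at 37 °C in humidified 5% CO₂. Monolayers fixed with glutaraldehyde, stained 15 min with 0.05% methylene blue, and eluted with 0.33 N HCl; OD read at 630 nm. GI50 derived from dose–response curves relative to control.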

K562 = experiment: Antiproliferative activity against human K562 cells after 72 hrs; format: functional; conditions: K562, 72 h
Summary of the method: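 About 10,000 suspension cells per well in RPMI 1640 with 10% heat-inactivated FBS and penicillin/streptomycin, without HEPES. Exposed to 10 concentrations for 72 h at 37 °C in humidified 5% CO₂. Wells diluted 1:50 in CASYTON and counted electronically, each result the mean of three successive counts. GI50 is where the concentration–response curve crosses 50% of control cell count.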

HeLa = experiment: Cytotoxicity against human HeLa cells after 72 hrs; format: functional; conditions: for CC50: Homo sapiens, HeLa, 72 h
Summary of the method: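 About 10,000 cells per well in RPMI 1640 were preincubated 48 h without compound. The 10 test concentrations were then applied onto the monolayers and incubated 72 h at 37 °C in humidified 5% CO₂. Monolayers fixed with glutaraldehyde, stained with 0.05% methylene blue, and eluted with 0.33 N HCl; optical density measured at 630 nm.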

SMILES	MIC (Staphylococcus aureus [1])	MIC (Staphylococcus aureus [2])	MIC (Staphylococcus aureus [3])	MIC (Micrococcus luteus)	MIC (Enterococcus faecalis)	MIC [4]	MIC (Mycolicibacterium aurum)	MIC (Mycolicibacterium vaccae)	MIC [5]	MIC [6]	MIC [7]	MIC (Mycobacterium avium [8])	MIC (Mycobacterium avium [9])	MIC (Mycobacterium kansasii [10])	MIC (Mycobacterium kansasii [11])	MIC (Mycobacterium kansasii [12])	MIC (Mycobacterium kansasii [13])	MIC (Mycobacterium kansasii [14])	MIC (Mycobacterium kansasii [15])	GI50 (L929)	also measured
Cc1ccc(CSc2cc[n+](CCCCCCCOc3ccc4c(c3)CC[C@@H]3[C@@H]4CC[C@]4(C)C(=O)CC[C@@H]34)cc2)cc1.[Br-]	1.56 µg/mL	3.12 µg/mL	3.12 µg/mL	0.8 µg/mL	3.12 µg/mL	6.25 µg/mL	3.12 µg/mL	1.56 µg/mL	6.25 µg/mL	4 µM	8 µM	8 µM	8 µM	16 µM	16 µM	16 µM	16 µM	16 µM	16 µM	3.5 µg/mL	MIC (Candida albicans): 3.9 µM; MIC (Pichia kudriavzevii): 7.8 µM; MIC (Nakaseomyces glabratus): 7.8 µM; MIC (Trichosporon beigelii): 7.8 µM; MIC (Lichtheimia corymbifera): 15.6 µM; MIC (Trichophyton benhamiae): 7.8 µM; GI50 (K562): 13.1 µg/mL; CC10 (HeLa): 1 µg/mL; CC50 (HeLa): 1.9 µg/mL
Cc1ccc(CSc2ccncc2)cc1	50 µg/mL (≈ 232 µM)	100 µg/mL (≈ 464 µM)	100 µg/mL (≈ 464 µM)	100 µg/mL (≈ 464 µM)	100 µg/mL (≈ 464 µM)	50 µg/mL (≈ 232 µM)	25 µg/mL (≈ 116 µM)	25 µg/mL (≈ 116 µM)	12.5 µg/mL (≈ 58.1 µM)	62.5 µM (≈ 13.5 µg/mL)	62.5 µM (≈ 13.5 µg/mL)	62.5 µM (≈ 13.5 µg/mL)	125 µM (≈ 26.9 µg/mL)	32 µM (≈ 6.89 µg/mL)	62.5 µM (≈ 13.5 µg/mL)	125 µM (≈ 26.9 µg/mL)	32 µM (≈ 6.89 µg/mL)	62.5 µM (≈ 13.5 µg/mL)	125 µM (≈ 26.9 µg/mL)	24.3 µg/mL (≈ 113 µM)	GI50 (K562): 37.5 µg/mL (≈ 174 µM); CC10 (HeLa): 13.3 µg/mL (≈ 61.8 µM); CC50 (HeLa): 21.4 µg/mL (≈ 99.4 µM)
